This is an account of results in ChEMBL document CHEMBL4706643 (J Med Chem, 2021).

Series [1] in a line: Clearance in C57BL/6 mouse at 5 mg/kg, iv. The settings on record: in vivo. It counts as ADME, organism-based. The gist of the method: (§1)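 Male C57BL/6 mice (n = 3), single dose IV 5 mg/kg, IP 10 mg/kg or PO 10 mg/kg in DMSO:cremophor:0.9% NaCl 5:5:90; plasma parameters reported as means.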
The test system of a further series is HepG2. Description: Antiviral activity against HBV genotype C infected in human HepG2-NTCP cells assessed as reduction in HBeAg secretion at 2 uM cells inoculated with virus for 4 hrs at room temperature and 37 degree C for 24 hrs followed inoculum changed with PMM medium for every 2 days until day 5 post infection by ELISA. It counts as functional, cell-based. Particulars: time 28.0 hrs. The gist of the method:
(§2)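 HepG2-NTCP cells seeded 4–6 h, then primary maintenance medium 20–24 h; virus inoculum plus compound dilutions 4 h at room temperature, then 37 °C 24 h; medium changed every 2 days to PMM with 2% FBS until day 5 post infection. Secreted HBeAg measured by ELISA; IC50 by nonlinear regression from six or more points, three repeats.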
A general note: In an ELISA, binding on a coated surface is turned into a signal by an enzyme label.

A short description of series [2]: AUC (0 to infinity) in C57BL/6 mouse at 10 mg/kg, po. It counts as ADME, organism-based. Further details: route oral, time infinity, dose 10 mg/kg. Particulars: in vivo. The gist of the method: (§3)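 Male C57BL/6 mice, n = 3, dosed IV at 5 mg/kg, IP at 10 mg/kg or by oral gavage (PO) at 10 mg/kg. All doses formulated in DMSO:cremophor:0.9% NaCl = 5:5:90. AUC from time zero to infinity (h*ng/mL) was derived from plasma drug levels and is reported as the mean of the males.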

Series [3] can be described thus: Half life in C57BL/6 mouse at 10 mg/kg, po. It counts as ADME, organism-based. Particulars: in vivo. The gist of the method: as §1
Series [4] has as its system Hepatitis B virus. Kind of series: Antiviral activity against HBV infected in human HepG2-NTCP cells assessed as reduction in HBV cccDNA levels cells inoculated with virus for 4 hrs at room temperature and 37 degree C for 24 hrs followed inoculum changed with PMM medium for every 2 days until day 5 post infection by DIG-labelled probe based southern blot analysis. It is filed as functional, organism-based. Particulars: time 28.0 hrs. The gist of the method: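 HepG2-NTCP cells infected with compound added together with HBV inoculum; DNA harvested day 5 post infection by modified Hirt extraction. Southern blot on 1.2% agarose, UV cross-linked, hybridised at 50 °C overnight with DIG-labelled full-length genotype D HBV genomic probe; chemiluminescent detection; 3.2, 2.1 and 1.7 kb HBV fragments as markers.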

The subject of the next series is Hepatitis delta virus. Description: Antiviral activity against HDV infected in C57B/L transgenic mouse harbouring human NTCP assessed as decrease in viral RNA levels in liver at 40 mg/kg, ip administered for 2 consecutive days followed by HDV challenge at day 2 and measured at day 8 post infection by qPCR analysis. It counts as functional, organism-based. Particulars: time 8.0 day. The gist of the method:
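Neonatal hNTCP-transgenic C57B/L mice received 40 mg/kg i.p. before HDV inoculation, either once or on two consecutive days (n = 4 per group; vehicle group n = 5). HDV was given at 5 × 10⁹ Geq i.p. on day 9 after birth, and mice were sacrificed on day 15. Liver RNA was assayed by RT-qPCR on cDNA from 20 ng RNA, with NTCP mRNA also measured. Group medians are shown.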
Background: In qPCR the cycle at which signal appears reflects the starting amount.

For series [5], the target named is T1, Solute carrier organic anion transporter family member 1B1 (Homo sapiens, UniProt Q9Y6L6).
T1 sequence (Q9Y6L6 whole entry): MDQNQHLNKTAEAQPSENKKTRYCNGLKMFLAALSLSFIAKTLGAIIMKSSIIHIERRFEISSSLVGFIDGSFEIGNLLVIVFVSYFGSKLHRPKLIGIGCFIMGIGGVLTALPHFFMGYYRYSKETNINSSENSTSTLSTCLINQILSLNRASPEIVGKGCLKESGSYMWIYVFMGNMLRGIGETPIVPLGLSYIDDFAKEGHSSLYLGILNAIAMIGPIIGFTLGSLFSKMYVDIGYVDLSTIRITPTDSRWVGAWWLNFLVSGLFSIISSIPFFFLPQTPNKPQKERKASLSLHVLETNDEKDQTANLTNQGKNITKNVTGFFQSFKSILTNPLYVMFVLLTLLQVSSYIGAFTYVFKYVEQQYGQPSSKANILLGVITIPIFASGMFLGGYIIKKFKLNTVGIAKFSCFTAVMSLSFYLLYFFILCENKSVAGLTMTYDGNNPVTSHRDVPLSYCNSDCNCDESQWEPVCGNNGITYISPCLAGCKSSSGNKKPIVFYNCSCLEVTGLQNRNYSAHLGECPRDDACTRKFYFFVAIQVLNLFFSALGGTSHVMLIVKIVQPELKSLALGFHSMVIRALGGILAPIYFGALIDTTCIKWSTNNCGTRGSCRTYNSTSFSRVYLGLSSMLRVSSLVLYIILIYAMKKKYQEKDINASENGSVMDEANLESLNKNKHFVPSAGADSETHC
Kind of series: Inhibition of OATP1B1 (unknown origin) mediated [3H]-estrone sulfate uptake expressed in human HepG2 cells. It counts as cell-based.

For series [6], the target named is T2, Hepatic sodium/bile acid cotransporter (Homo sapiens, UniProt Q14973).
T2 sequence (Q14973 whole entry): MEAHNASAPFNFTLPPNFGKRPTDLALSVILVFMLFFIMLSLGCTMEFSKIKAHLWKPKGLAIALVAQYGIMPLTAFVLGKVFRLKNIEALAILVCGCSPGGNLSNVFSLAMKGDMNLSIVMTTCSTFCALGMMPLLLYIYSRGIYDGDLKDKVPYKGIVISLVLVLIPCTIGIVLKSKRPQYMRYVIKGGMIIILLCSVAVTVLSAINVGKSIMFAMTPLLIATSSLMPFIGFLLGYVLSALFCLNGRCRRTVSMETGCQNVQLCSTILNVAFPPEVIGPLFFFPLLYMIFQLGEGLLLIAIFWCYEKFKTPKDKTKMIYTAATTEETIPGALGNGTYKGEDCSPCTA
Kind of series: Inhibition of Myr95F binding to human NTCP expressed in HepG2 cells assessed as decrease in cell membrane staining at 1 uM incubated for 2 hrs by fluorescence staining based analysis. Particulars: hepg2, 2 h. The gist of the method:
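HepG2-NTCP cells stained with fluorescent Myr59F pre-S1 peptide in presence of DMSO, compound (1 μM) or Myr47 (200 nM); membrane staining intensity quantified.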

Series [7] is described as follows: AUC (0 to infinity) in C57BL/6 mouse at 5 mg/kg, iv. More on the design: time infinity, route intravenous, dose 5 mg/kg. Particulars: in vivo. It is filed as ADME, organism-based. The gist of the method: as §3
In series [8] the test system is Hepatitis B virus. Kind of series: Antiviral activity against HBV genotype B infected in human HepG2-NTCP cells assessed as reduction in HBeAg secretion at 2 uM cells inoculated with virus for 4 hrs at room temperature and 37 degree C for 24 hrs followed inoculum changed with PMM medium for every 2 days until day 5 post infection by ELISA. Particulars: time 28.0 hrs. It counts as functional, organism-based. The gist of the method: as §2

A short description of series [9]: Intrinsic clearance in human liver microsomes at 1 uM preincubated for 5 mins followed by NADPH addition and measured upto 60 mins by LC-MS analysis. It is filed as ADME, Microsome. Particulars: read-out: CLH. The gist of the method: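 Human or mouse liver microsomes, final 1 mg/mL in 0.05 M phosphate buffer pH 7.4; compound final 1 μM, preincubated 37 °C 5 min, started with 1 mM NADPH; sampled at 0, 5, 15, 30, 60 min, methanol quench, −20 °C 1 h, centrifuged, supernatant by LC–MS.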
(Liver microsomes are vesicles of endoplasmic reticulum, rich in cytochrome P450 enzymes.)

Series [10] can be described thus: Half life in C57BL/6 mouse at 10 mg/kg, ip. It counts as ADME, organism-based. The settings on record: in vivo. The gist of the method:
as §1

Series [11] in a line: Tmax in C57BL/6 mouse at 10 mg/kg, ip. It counts as ADME, organism-based. Particulars: in vivo. The gist of the method:
as §1

Activity calls are given as the source filed them. No cut-off for these calls is given here.

Broadly, the clearance is the rate of elimination divided by the concentration. High values mean a high capacity for elimination, low ones a low capacity for elimination. By AUC(0-inf) is commonly meant the area under the concentration-time curve extrapolated to infinity. A word on the half-life: it is the time in which the quantity being followed falls by half. Read a low half-life as fast loss. As usually defined, the IC50 is the midpoint of a concentration-inhibition curve. A higher IC50 goes with a need for much substance. For orientation: Tmax means the time from dosing to the highest level. In turn, `CC[C@@H]1NC(=O)[C@H]([C@@H]2O[C@@H](Sc3cccc(OCc4ccccc4)c3)C[C@H]2C)N(C)C(=O)[C@H](C(C)C)N(C)C(=O)[C@H](CC(C)C)N(C)C(=O)[C@H](CC(C)C)N(C)C(=O)[C@@H](C)NC(=O)[C@H](C)NC(=O)[C@H](CC(C)C)N(C)C(=O)[C@H](C(C)C)NC(=O)[C@H](CC(C)C)N(C)C(=O)CN(C)C1=O` came in with a clearance in [1] of 2.1 mL/min/kg. Also, the outcome in the series on HepG2, with Hepatitis delta virus and in the series on Hepatitis B virus [8] was Active. Further, the total exposure AUC(0-inf) in series [2] stood at 14500 ng·h/mL; in series [7] it was 39700 ng·h/mL. Moreover, the half-life was 5.65 h in [3] and 5.68 h in series [10]. For the same compound, in the series on Hepatitis B virus [4], the Activity entry was “Dose-dependent effect”. For the same compound, the IC50 in [5] amounted to 2.27 µM. Moreover, the “inhibition (INH)” value in [6] is on record as “Active”. In addition, the microsomal CLint at 1 µM in series [9] was found to be 8 µL/min/mg. In series [11], the time of peak concentration (Tmax) was determined as 2 h.
